# Assay results from ChEMBL document CHEMBL1156077, “Piperazinyl-glutamate-pyrimidines as potent P2Y12 antagonists for inhibition of platelet aggregation” (Bioorg Med Chem Lett, 2009).
# Tests used:
# P2Y purinoceptor 12 [1] = target: T1, P2Y purinoceptor 12 (Homo sapiens, UniProt Q9H244); experiment: Ratio of compound IC50 to AZD-6140 IC50 for P2Y12 receptor in human platelet rich plasma assessed as inhibition of ADP-induced platelet aggregation by light transmission aggregometry
# Procedure, shortened: (§1)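 Human platelet-rich plasma was pre-incubated 5 min at 37 °C with compound across seven concentrations (10 down to 0.156). Aggregation was started with ADP (20, final) and followed by light transmission at 626 nm for 15 min at 37 °C. Duplicate concentration-response data were read at the 15-min end-point. IC50 was divided by the IC50 of AZD-6140 run on the same plate.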
# P2Y purinoceptor 12 [2] = target: T1, P2Y purinoceptor 12; experiment: Ratio of compound IC50 to thienopyrimidine IC50 for P2Y12 receptor in human platelet rich plasma assessed as inhibition of ADP-induced platelet aggregation by light transmission aggregometry
# Procedure, shortened: as §1, with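 “the thienopyrimidine reference” for “AZD-6140”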
# [3] = Selectivity for human P2Y12 receptor over P2Y13
# P2Y purinoceptor 12 [4] = target: T1, P2Y purinoceptor 12; experiment: Binding affinity at human recombinant P2Y12 receptor expressed in CHO cells by radioligand binding assay; format: cell-based
# Procedure, shortened: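 Washed membranes from CHO cells transfected with synthetic human P2Y12 gene. Compounds as 7-point threefold dilutions, triplicate, 1 h at room temperature. Nonspecific binding defined with 300 nM 2-MeSADP. Filtered, washed with ice-cold Tris pH 7.4. Single-site fit; IC50 converted to Ki by Cheng–Prusoff, geometric mean of n≥2.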
# [5] = Selectivity for human P2Y12 receptor over P2Y1
# T1 sequence (Q9H244 whole entry): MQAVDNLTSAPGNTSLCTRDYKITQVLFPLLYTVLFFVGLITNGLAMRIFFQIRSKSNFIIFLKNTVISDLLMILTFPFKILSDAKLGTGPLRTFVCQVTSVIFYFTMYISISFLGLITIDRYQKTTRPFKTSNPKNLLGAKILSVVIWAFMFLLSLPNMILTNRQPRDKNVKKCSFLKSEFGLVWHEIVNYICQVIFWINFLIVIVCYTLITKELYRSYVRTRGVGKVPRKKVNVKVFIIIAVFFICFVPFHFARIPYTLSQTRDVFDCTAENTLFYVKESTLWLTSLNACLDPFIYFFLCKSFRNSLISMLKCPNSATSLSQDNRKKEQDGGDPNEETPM
Structure (SMILES),Ratio IC50 (P2Y purinoceptor 12 [1]),Ratio IC50 (P2Y purinoceptor 12 [2]),fold change (FC) [3],Ki (P2Y purinoceptor 12 [4]) [nM],fold change (FC) [5]
CCCCCOC(=O)N1CCN(C(=O)[C@H](CCC(=O)O)NC(=O)c2nc(-c3ccccc3)cc(N3CCC(C(N)=O)CC3)n2)CC1,1.9,0.4,> 340,3.5,> 340
CCCCCOC(=O)N1CCN(C(=O)[C@H](CCC(=O)O)NC(=O)c2nc(-c3ccccc3)cc(N3CCN(CCOC)CC3)n2)CC1,8.3,1.6,> 340,12,> 340
CCCCCOC(=O)N1CCN(C(=O)[C@H](CCC(=O)O)NC(=O)c2cc(N3CCC(OCCOC)CC3)nc(-c3ccccc3)n2)CC1,0.8,0.2,> 340,5.3,> 340
CCCCCOC(=O)N1CCN(C(=O)[C@H](CCC(=O)O)NC(=O)c2nc(-c3ccccc3)cc(N3CCC(CCN)CC3)n2)CC1,1.9,0.4,> 340,3,> 340
CCCCCOC(=O)N1CCN(C(=O)[C@H](CCC(=O)O)NC(=O)c2cc(OCCCN3CCOCC3)nc(-c3ccccc3)n2)CC1,8.3,1.4,> 340,2.8,> 340
CCCCCOC(=O)N1CCN(C(=O)[C@H](CCC(=O)O)NC(=O)c2nc(-c3ccccc3)cc(N3CCN(C(N)=O)CC3)n2)CC1,4.7,1,> 340,5.8,> 340
CCCCCOC(=O)N1CCN(C(=O)[C@H](CCC(=O)O)NC(=O)c2cc(OCC3CCN(C)CC3)nc(-c3ccccc3)n2)CC1,3.7,0.5,> 340,5.7,> 340
CCCCCOC(=O)N1CCN(C(=O)[C@H](CCC(=O)O)NC(=O)c2cc(N3CCNCC3)nc(-c3ccccc3)n2)CC1,1.4,0.3,> 340,2,> 340
CCCCOC(=O)N1CCN(C(=O)[C@H](CCC(=O)O)NC(=O)c2cc(OCC3CCCO3)nc(-c3ccccc3)n2)CC1 (stereo not given in full),3.8,1.4,> 340,55,> 340
CCCCCOC(=O)N1CCN(C(=O)[C@H](CCC(=O)O)NC(=O)c2cc(N3CCN(CCOC)CC3)nc(-c3ccccc3)n2)CC1,1.5,0.3,> 340,2.3,> 340
CCCCCOC(=O)N1CCN(C(=O)[C@H](CCC(=O)O)NC(=O)c2cc(OCCN(CC)CC)nc(-c3ccccc3)n2)CC1,17,2.4,> 340,27,> 340
CCCCCOC(=O)N1CCN(C(=O)[C@H](CCC(=O)O)NC(=O)c2nc(-c3ccccc3)cc(N3CCC(CCN4CCCC4)CC3)n2)CC1,1.7,0.4,> 340,4.2,> 340
CCCCOC(=O)N1CCN(C(=O)[C@H](CCC(=O)O)NC(=O)c2cc(N3CCC(C(=O)N(CC)CC)CC3)nc(-c3ccccc3)n2)CC1,0.6,0.1,> 340,0.79,> 340
CCCCCOC(=O)N1CCN(C(=O)[C@H](CCC(=O)O)NC(=O)c2cc(N3CCC(CN4CCCC4=O)CC3)nc(-c3ccccc3)n2)CC1,2,0.4,> 340,0.99,> 340
CCCCCOC(=O)N1CCN(C(=O)[C@H](CCC(=O)O)NC(=O)c2nc(-c3ccccc3)cc(N3CCN(CC(=O)N(C)C)CC3)n2)CC1,3.5,0.8,> 340,6.8,> 340
CCCCCOC(=O)N1CCN(C(=O)[C@H](CCC(=O)O)NC(=O)c2cc(N3CCN(CC(=O)N4CCCC4)CC3)nc(-c3ccccc3)n2)CC1,1.5,0.2,> 340,2.1,> 340
CCCCCOC(=O)N1CCN(C(=O)[C@H](CCC(=O)O)NC(=O)c2cc(N3CCN(C)CC3)nc(-c3ccccc3)n2)CC1,1.3,0.3,> 340,2.7,> 340
CCCCCOC(=O)N1CCN(C(=O)[C@H](CCC(=O)O)NC(=O)c2cc(N3CCC(CCOC)CC3)nc(-c3ccccc3)n2)CC1,5.4,1.3,> 340,10.2,> 340

Structure (SMILES),Ratio IC50 (P2Y purinoceptor 12 [1]),Ratio IC50 (P2Y purinoceptor 12 [2]),fold change (FC) [3],Ki (P2Y purinoceptor 12 [4]) [nM],fold change (FC) [5]
CCCCCOC(=O)N1CCN(C(=O)[C@H](CCC(=O)O)NC(=O)c2nc(OCC3CCN(C)CC3)cc(-c3ccccc3)n2)CC1,4.4,0.8,> 340,12,> 340
CCCCCOC(=O)N1CCN(C(=O)[C@H](CCC(=O)O)NC(=O)c2cc(OCCOC)nc(-c3ccccc3)n2)CC1,8.8,1.2,> 340,1.2,> 340
CCCCCOC(=O)N1CCN(C(=O)[C@H](CCC(=O)O)NC(=O)c2cc(N3CCC(CNCC)CC3)nc(-c3ccccc3)n2)CC1,0.7,0.1,> 340,2.2,> 340
CCCCCOC(=O)N1CCN(C(=O)[C@H](CCC(=O)O)NC(=O)c2cc(N3CCC(OC)CC3)nc(-c3ccccc3)n2)CC1,1.6,0.5,> 340,5,> 340
CCCCCOC(=O)N1CCN(C(=O)[C@H](CCC(=O)O)NC(=O)c2cc(NC3CCN(C(C)C)CC3)nc(-c3ccccc3)n2)CC1,3.5,0.9,> 340,9.4,> 340
CCCCCOC(=O)N1CCN(C(=O)[C@H](CCC(=O)O)NC(=O)c2cc(N3CCC(CC(=O)NCC)CC3)nc(-c3ccccc3)n2)CC1,1.6,0.3,> 340,0.67,> 340
CCCCCOC(=O)N1CCN(C(=O)[C@H](CCC(=O)O)NC(=O)c2cc(N3CCOCC3)nc(-c3ccccc3)n2)CC1,7.9,2,> 340,1,> 340
CCCCOC(=O)N1CCN(C(=O)[C@H](CCC(=O)O)NC(=O)c2cc(N3CCC(C(=O)N(C)C)CC3)nc(-c3ccccc3)n2)CC1,1.1,0.2,> 340,1.3,> 340
CCCCCOC(=O)N1CCN(C(=O)[C@H](CCC(=O)O)NC(=O)c2cc(OCC3CCNCC3)nc(-c3ccccc3)n2)CC1,1.7,0.3,> 340,2.2,> 340
CCCCCOC(=O)N1CCN(C(=O)[C@H](CCC(=O)O)NC(=O)c2cc(N3CCC(CC(=O)N(CC)CC)CC3)nc(-c3ccccc3)n2)CC1,3.3,0.6,> 340,3.1,> 340
CCCCCOC(=O)N1CCN(C(=O)[C@H](CCC(=O)O)NC(=O)c2nc(-c3ccccc3)cc(N3CCC(N)CC3)n2)CC1,3.1,0.6,> 340,8.4,> 340
CCCCOC(=O)N1CCN(C(=O)[C@H](CCC(=O)O)NC(=O)c2cc(OCC3CCN(C)CC3)nc(-c3ccccc3)n2)CC1,3.7,0.9,> 340,15,> 340
CCCCCOC(=O)N1CCN(C(=O)[C@H](CCC(=O)O)NC(=O)c2nc(-c3ccccc3)cc(N3CCC(N4CCCC4)CC3)n2)CC1,2.4,0.4,> 340,7.4,> 340
CCCCCOC(=O)N1CCN(C(=O)[C@H](CCC(=O)O)NC(=O)c2nc(-c3ccccc3)cc(N3CCC(CNC)CC3)n2)CC1,1,0.4,> 340,11,> 340
CCCCCOC(=O)N1CCN(C(=O)[C@H](CCC(=O)O)NC(=O)c2cc(N3CCN(C(N)=O)CC3)nc(-c3ccccc3)n2)CC1,0.8,0.2,> 340,1.2,> 340
CCCCCOC(=O)N1CCN(C(=O)[C@H](CCC(=O)O)NC(=O)c2cc(N3CCC(CCN(C)C)CC3)nc(-c3ccccc3)n2)CC1,0.4,0.1,> 340,2.8,> 340
CCCCOC(=O)N1CCN(C(=O)[C@H](CCC(=O)O)NC(=O)c2cc(OCCN(CC)CC)nc(-c3ccccc3)n2)CC1,4.3,1.1,> 340,72,> 340
